According to ChEMBL document CHEMBL1153198, “Design, synthesis and prostate cancer cell-based studies of analogs of the Rho/MKL1 transcriptional pathway inhibitor, CCG-1423” (Bioorg Med Chem Lett, 2010):

How the values were obtained:
[1] = molecular target: Transforming protein RhoA/Rho-related GTP-binding protein RhoC (Homo sapiens, UniProt P61586+P08134); assay: Inhibition of RhoA/C-mediated transcriptional response in human PC3 cells by serum response factor-luciferase reporter gene assay; type: cell-based; conditions: pc-3
PC-3 [2] = assay: Cytotoxicity against human PC3 cells assessed as inhibition of mitochondrial metabolism at 10 uM by WST-1 assay; type: functional
PC-3 [3] = assay: Cytotoxicity against human PC3 cells assessed as inhibition of mitochondrial metabolism at 100 uM by WST-1 assay; type: functional
PC-3 [4] = assay: Antiinvasive activity in human PC3 cells at 10 uM by Matrigel cell invasion assay; type: functional
Method in brief: (§1)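 PC-3 cells (2 × 10^5) were seeded in low-serum DMEM (0.5% FBS) in the upper chamber of 24-well Matrigel inserts, with compound or DMSO. The lower well held the same 0.5% FBS medium, and cells were incubated 24 h at 37 °C in 5% CO2. Inserts were methanol-fixed, stained with 0.5% crystal violet, and non-invaded cells were wiped off. Stain was extracted in 20% acetic acid and read at 595 nm.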

PC-3 [5] = assay: Antiinvasive activity in human PC3 cells at 100 uM by Matrigel cell invasion assay; type: functional; method in brief: as §1

| SMILES | IC50 [1] [µM] | also measured |
| --- | --- | --- |
| O=C(CONC(=O)c1cccc(C(F)(F)F)c1)Nc1ccc(Cl)cc1 | 27 | inhibition at 10 µM (PC-3 [2]): 0%; inhibition at 100 µM (PC-3 [3]): 58% |
| O=C(Nc1cc(C(F)(F)F)cc(C(F)(F)F)c1)C1CCN(C(=O)c2ccc(Cl)cc2)CC1 | 10 | inhibition at 10 µM (PC-3 [2]): 10%; inhibition at 100 µM (PC-3 [3]): 88% |
| O=C(CC1CC(c2cc(C(F)(F)F)cc(C(F)(F)F)c2)=NO1)Nc1ccc(Cl)cc1 (centres undefined) | 4.2 | inhibition at 100 µM (PC-3 [3]): 38% |
| O=C(NCCc1cn(-c2ccc(Cl)cc2)nn1)c1cc(C(F)(F)F)cc(C(F)(F)F)c1 | > 100 |  |
| O=C(CONC(=O)c1ccc(C(F)(F)F)cc1)Nc1ccc(Cl)cc1 | 29 | inhibition at 10 µM (PC-3 [2]): 0%; inhibition at 100 µM (PC-3 [3]): 56% |
| O=C(CCNC(=O)c1cc(C(F)(F)F)cc(C(F)(F)F)c1)NCc1ccc(Cl)cc1 | > 100 |  |
| O=C(NCCCNc1ccc(Cl)cc1)c1cc(C(F)(F)F)cc(C(F)(F)F)c1 | 5.1 |  |
| O=C(CCCCNC(=O)c1cc(C(F)(F)F)cc(C(F)(F)F)c1)Nc1ccc(Cl)cc1 | > 100 |  |
| O=C(Nc1ccc(Cl)cc1)C1CCN(C(=O)c2cc(C(F)(F)F)cc(C(F)(F)F)c2)CC1 | 16 |  |
| O=C(CONC(=O)c1cc(C(F)(F)F)cc(C(F)(F)F)c1)Nc1cccc(Cl)c1 | 5.9 |  |
| O=C(CONC(=O)c1cc(C(F)(F)F)cc(C(F)(F)F)c1)Nc1ccccc1 | 36 | inhibition at 10 µM (PC-3 [2]): 0%; inhibition at 100 µM (PC-3 [3]): 37% |
| O=C(CONC(=O)c1ccccc1)Nc1ccc(Cl)cc1 | > 100 |  |
| O=C(CONC(=O)c1ccc(Cl)cc1)Nc1cc(C(F)(F)F)cc(C(F)(F)F)c1 | 8.6 |  |
| O=C(CC1CCCCN1C(=O)c1cc(C(F)(F)F)cc(C(F)(F)F)c1)Nc1ccc(Cl)cc1 (centres undefined) | 9.5 | inhibition at 100 µM (PC-3 [3]): 14% |
| O=C(Nc1ccccc1C(=O)Nc1ccc(Cl)cc1)c1cc(C(F)(F)F)cc(C(F)(F)F)c1 | > 100 |  |
| CN(C(=O)CCNC(=O)c1cc(C(F)(F)F)cc(C(F)(F)F)c1)c1ccc(Cl)cc1 | > 100 |  |
| O=C(CCNCc1cc(C(F)(F)F)cc(C(F)(F)F)c1)Nc1ccc(Cl)cc1 | 8.1 | inhibition (INH) (PC-3 [4]): 47% |

| SMILES | IC50 [1] [µM] | also measured |
| --- | --- | --- |
| FC(F)(F)c1cc(CNCCCNc2ccc(Cl)cc2)cc(C(F)(F)F)c1 | 9.1 | inhibition at 100 µM (PC-3 [5]): 86% |
| O=C(Nc1ccc(Cl)cc1)C1CCCN1C(=O)c1cc(C(F)(F)F)cc(C(F)(F)F)c1 (centres undefined) | 69 | inhibition at 100 µM (PC-3 [5]): 78% |
| O=C(Nc1ccc(Cl)cc1)c1cccc(NC(=O)c2cc(C(F)(F)F)cc(C(F)(F)F)c2)c1 | 1.7 |  |
| O=C(N[C@@H]1CCC[C@@H]1C(=O)Nc1ccc(Cl)cc1)c1cc(C(F)(F)F)cc(C(F)(F)F)c1 | > 100 |  |
| O=C(NCCCOc1ccc(Cl)cc1)c1cc(C(F)(F)F)cc(C(F)(F)F)c1 | 8.9 | inhibition at 100 µM (PC-3 [5]): 26% |
| O=C(CONC(=O)c1cc(C(F)(F)F)cc(C(F)(F)F)c1)Nc1ccc(Cl)cc1 | 4.7 |  |
| O=C(CNC(=O)c1cc(C(F)(F)F)cc(C(F)(F)F)c1)Nc1ccc(Cl)cc1 | 33 |  |
| O=C(CCCNC(=O)c1cc(C(F)(F)F)cc(C(F)(F)F)c1)Nc1ccc(Cl)cc1 | 21 |  |
| O=C(c1cc(C(F)(F)F)cc(C(F)(F)F)c1)N1CCC(=O)N(c2ccc(Cl)cc2)CC1 | > 100 |  |
| O=C(Nc1ccc(Cl)cc1)c1ccc(NC(=O)c2cc(C(F)(F)F)cc(C(F)(F)F)c2)cc1 | > 100 | inhibition at 100 µM (PC-3 [5]): 0% |
| O=C(NCCC(=O)N1CCc2cc(Cl)ccc21)c1cc(C(F)(F)F)cc(C(F)(F)F)c1 | 13 | inhibition (INH) (PC-3 [4]): 0%; inhibition at 100 µM (PC-3 [5]): 0% |
| O=C(Nc1ccc(Cl)cc1)C1CCN(C(=O)c2cc(C(F)(F)F)cc(C(F)(F)F)c2)C1 (centres undefined) | 16.3 | inhibition at 100 µM (PC-3 [3]): 67% |
| O=C(CCc1cn(-c2cc(C(F)(F)F)cc(C(F)(F)F)c2)nn1)Nc1ccc(Cl)cc1 | > 100 |  |
| O=C(c1cc(C(F)(F)F)cc(C(F)(F)F)c1)N1CCC(Nc2ccc(Cl)cc2)CC1 | 10.8 | inhibition at 10 µM (PC-3 [2]): 19%; inhibition at 100 µM (PC-3 [3]): 0% |
| O=C(NCc1csc(-c2ccc(Cl)cc2)n1)c1cc(C(F)(F)F)cc(C(F)(F)F)c1 | 4.1 |  |
| O=C(CCNC(=O)c1cc(C(F)(F)F)cc(C(F)(F)F)c1)Nc1ccc(Cl)cc1 | 38 | inhibition at 100 µM (PC-3 [3]): 10% |
